In assay [1] the test system is Pyricularia oryzae. The assay can be described thus: Antifungal activity against Pyricularia oryzae HNM 1003 assessed as growth inhibition at 0.6 mM measured after 48 hrs by microbroth dilution method. The class given is functional. The settings on record: HNM 1003, 48 h, read-out: GI.
Assay [2] deals with Indoleamine 2,3-dioxygenase 1 (Homo sapiens, UniProt P14902). The assay can be described thus: Inhibition of recombinant human IDO1 expressed in Escherichia coli […] preincubated for 15 mins followed by substrate addition and measured after 60 mins.
Sequence of Indoleamine 2,3-dioxygenase 1 (P14902 whole entry): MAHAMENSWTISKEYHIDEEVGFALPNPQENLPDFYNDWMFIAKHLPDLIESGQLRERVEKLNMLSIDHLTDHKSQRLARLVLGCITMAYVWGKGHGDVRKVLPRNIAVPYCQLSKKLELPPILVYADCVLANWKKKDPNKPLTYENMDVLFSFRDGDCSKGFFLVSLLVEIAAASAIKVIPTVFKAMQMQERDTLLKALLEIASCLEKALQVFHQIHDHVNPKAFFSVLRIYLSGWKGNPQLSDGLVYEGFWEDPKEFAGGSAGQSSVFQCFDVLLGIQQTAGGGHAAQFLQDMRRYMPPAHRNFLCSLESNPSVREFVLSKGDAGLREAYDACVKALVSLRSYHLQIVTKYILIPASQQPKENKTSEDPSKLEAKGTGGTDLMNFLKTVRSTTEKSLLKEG
In assay [3] the test system is Colletotrichum gloeosporioides. As to the kind of experiment: Antifungal activity against Colletotrichum gloeosporioides HNM 1003 assessed as growth inhibition at 0.6 mM measured after 48 hrs by microbroth dilution method. In kind it is functional. The settings on record: HNM 1003, 48 h, read-out: GI. The method in brief:
(§1)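 Fungi were grown on PDA plates for 6−8 days at 30 °C, then the mycelia were moved into PD medium and filtered through cotton to give a spore suspension. Each well held PD medium, sample from a 10 mg/mL DMSO stock at about 0.6 mM, and spores (1 × 10^6 CFU). DMSO served as the negative control. OD600 was read at 0 and 48 h at 28 °C and percent growth inhibition calculated.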

Assay [4] has as its target T1, Tyrosine-protein phosphatase non-receptor type 1 (Homo sapiens, UniProt P18031).
T1 sequence (P18031 whole entry): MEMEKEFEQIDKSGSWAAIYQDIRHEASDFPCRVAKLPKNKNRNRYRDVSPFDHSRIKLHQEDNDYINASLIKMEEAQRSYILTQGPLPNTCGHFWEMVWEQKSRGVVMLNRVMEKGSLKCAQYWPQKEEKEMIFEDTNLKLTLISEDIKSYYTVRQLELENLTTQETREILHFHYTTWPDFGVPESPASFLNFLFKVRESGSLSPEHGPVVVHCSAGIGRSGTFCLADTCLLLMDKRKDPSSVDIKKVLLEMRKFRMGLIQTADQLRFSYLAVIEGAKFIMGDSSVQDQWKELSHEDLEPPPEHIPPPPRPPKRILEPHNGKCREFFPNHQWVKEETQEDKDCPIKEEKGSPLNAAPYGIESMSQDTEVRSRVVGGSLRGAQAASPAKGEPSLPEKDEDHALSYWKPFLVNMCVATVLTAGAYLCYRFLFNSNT
The assay can be described thus: Inhibition of recombinant human PTP1B expressed in Escherichia coli […] preincubated for 15 mins followed by substrate addition and measured after 60 mins. The method in brief:
(§2)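 Recombinant human phosphatases were expressed in E. coli and purified. Enzyme and compound were preincubated for 15 min at room temperature in pH 6.5 buffer (50 mM HEPES, 100 mM NaCl, 1 mM EDTA, 1 mM DTT). Buffer containing 50 mM pNPP was then added and the mix incubated for 60 min at 37 °C. Product p-nitrophenol was read at 405 nm. Assays were run in triplicate and IC50 derived.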

Assay [5] concerns the target L-lactate dehydrogenase A chain (Homo sapiens) (UniProt P00338). The assay can be described thus: Inhibition of recombinant human LDHA expressed in Escherichia coli […] preincubated for 15 mins followed by substrate addition and measured after 60 mins.
Assay [6] deals with Fusarium oxysporum. As to the kind of experiment: Antifungal activity against Fusarium oxysporum HNM 1003 assessed as growth inhibition at 0.6 mM measured after 48 hrs by microbroth dilution method. In kind it is functional. The settings on record: HNM 1003, 48 h, read-out: GI. The method in brief:
as §1
Background: Dilution methods test growth across graded concentrations, often in twofold steps.

In assay [7] the target is T2, Oxysterols receptor LXR-alpha (Homo sapiens, UniProt Q13133).
T2 sequence (Q13133 whole entry): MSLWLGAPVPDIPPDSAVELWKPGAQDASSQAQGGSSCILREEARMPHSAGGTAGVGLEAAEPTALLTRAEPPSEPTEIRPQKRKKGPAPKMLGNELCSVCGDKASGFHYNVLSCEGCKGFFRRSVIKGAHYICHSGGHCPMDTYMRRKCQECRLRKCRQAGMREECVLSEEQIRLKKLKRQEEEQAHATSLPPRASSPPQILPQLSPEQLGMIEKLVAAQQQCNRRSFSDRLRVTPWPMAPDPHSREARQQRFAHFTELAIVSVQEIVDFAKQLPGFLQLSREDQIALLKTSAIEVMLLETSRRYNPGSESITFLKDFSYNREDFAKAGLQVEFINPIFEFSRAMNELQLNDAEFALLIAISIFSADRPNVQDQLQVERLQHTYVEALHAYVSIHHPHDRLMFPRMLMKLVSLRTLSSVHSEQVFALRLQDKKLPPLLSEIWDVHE
The assay can be described thus: Transactivation of recombinant GAL4-fused human LXRalpha LBD (163 to 447 residues) expressed in human L02 cells measured after 24 hrs by luciferase reporter gene assay. In kind it is cell-based. Background: A reporter such as luciferase makes a cellular process visible.

Assay [8] concerns Curvularia australiensis. The assay can be described thus: Antifungal activity against Curvularia australiensis BY01 assessed as growth inhibition at 0.6 mM measured after 48 hrs by microbroth dilution method. The settings on record: BY01, 48 h, read-out: GI. In kind it is functional. The method in brief:
as §1

In assay [9] the target is T3, Tyrosine-protein phosphatase non-receptor type 9 (Homo sapiens, UniProt P43378).
T3 sequence (P43378 whole entry): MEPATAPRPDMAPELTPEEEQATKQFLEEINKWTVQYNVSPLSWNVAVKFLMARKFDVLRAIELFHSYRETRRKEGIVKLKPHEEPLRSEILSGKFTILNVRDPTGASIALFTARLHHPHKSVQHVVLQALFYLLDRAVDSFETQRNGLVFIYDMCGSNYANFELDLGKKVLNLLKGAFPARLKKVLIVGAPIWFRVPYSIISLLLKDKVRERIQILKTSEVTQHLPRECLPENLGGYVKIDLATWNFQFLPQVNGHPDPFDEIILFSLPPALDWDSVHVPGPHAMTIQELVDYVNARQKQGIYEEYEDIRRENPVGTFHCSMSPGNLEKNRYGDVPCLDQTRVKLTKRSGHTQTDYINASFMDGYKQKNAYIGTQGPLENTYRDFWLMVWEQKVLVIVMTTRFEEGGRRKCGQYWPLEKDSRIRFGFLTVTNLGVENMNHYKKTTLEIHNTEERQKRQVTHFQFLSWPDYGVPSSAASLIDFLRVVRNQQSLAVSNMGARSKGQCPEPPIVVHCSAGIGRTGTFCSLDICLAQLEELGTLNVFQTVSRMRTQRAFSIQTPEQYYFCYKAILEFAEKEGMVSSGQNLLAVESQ
The assay can be described thus: Inhibition of recombinant human MEG2 expressed in Escherichia coli […] preincubated for 15 mins followed by substrate addition and measured after 60 mins. The method in brief:
as §2

The target in assay [10] is T4, Tyrosine-protein phosphatase non-receptor type 2 (Homo sapiens, UniProt P17706).
T4 sequence (P17706 whole entry): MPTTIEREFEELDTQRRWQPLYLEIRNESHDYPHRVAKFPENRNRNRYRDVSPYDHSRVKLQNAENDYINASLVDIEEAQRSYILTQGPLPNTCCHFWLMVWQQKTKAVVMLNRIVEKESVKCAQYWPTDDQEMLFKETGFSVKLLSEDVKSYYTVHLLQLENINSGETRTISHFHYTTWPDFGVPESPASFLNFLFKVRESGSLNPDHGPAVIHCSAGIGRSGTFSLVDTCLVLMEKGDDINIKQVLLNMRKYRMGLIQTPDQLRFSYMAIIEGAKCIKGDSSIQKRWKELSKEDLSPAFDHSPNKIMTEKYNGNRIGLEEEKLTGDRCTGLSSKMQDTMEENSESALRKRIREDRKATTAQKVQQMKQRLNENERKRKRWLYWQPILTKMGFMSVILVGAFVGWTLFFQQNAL
As to the kind of experiment: Inhibition of recombinant human TCPTP expressed in Escherichia coli […] preincubated for 15 mins followed by substrate addition and measured after 60 mins. Summed up: as §2

The target of assay [11] is Tyrosine-protein phosphatase non-receptor type 6 (Homo sapiens, UniProt P29350). The assay can be described thus: Inhibition of recombinant human SHP1 expressed in Escherichia coli […] preincubated for 15 mins followed by substrate addition and measured after 60 mins. The method in brief: as §2
Sequence of Tyrosine-protein phosphatase non-receptor type 6 (P29350 whole entry): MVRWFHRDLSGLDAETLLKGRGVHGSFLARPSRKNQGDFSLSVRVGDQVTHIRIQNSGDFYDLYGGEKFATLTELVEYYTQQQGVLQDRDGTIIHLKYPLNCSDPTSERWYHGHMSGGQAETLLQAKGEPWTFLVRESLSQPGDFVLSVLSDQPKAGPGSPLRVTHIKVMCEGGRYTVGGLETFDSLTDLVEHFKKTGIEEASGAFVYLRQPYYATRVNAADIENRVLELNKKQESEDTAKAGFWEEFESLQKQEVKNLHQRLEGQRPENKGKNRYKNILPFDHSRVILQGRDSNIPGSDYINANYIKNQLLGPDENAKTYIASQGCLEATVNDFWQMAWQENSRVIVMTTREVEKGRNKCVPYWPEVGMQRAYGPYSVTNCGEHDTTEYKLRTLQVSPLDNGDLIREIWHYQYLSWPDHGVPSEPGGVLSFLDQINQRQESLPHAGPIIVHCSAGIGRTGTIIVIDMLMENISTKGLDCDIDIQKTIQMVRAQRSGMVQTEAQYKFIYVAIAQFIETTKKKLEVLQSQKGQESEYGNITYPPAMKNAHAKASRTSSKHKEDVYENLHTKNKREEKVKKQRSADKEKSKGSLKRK
Assay [12] deals with T5, Tyrosine-protein phosphatase non-receptor type 11 (Homo sapiens, UniProt Q06124).
T5 sequence (Q06124 whole entry): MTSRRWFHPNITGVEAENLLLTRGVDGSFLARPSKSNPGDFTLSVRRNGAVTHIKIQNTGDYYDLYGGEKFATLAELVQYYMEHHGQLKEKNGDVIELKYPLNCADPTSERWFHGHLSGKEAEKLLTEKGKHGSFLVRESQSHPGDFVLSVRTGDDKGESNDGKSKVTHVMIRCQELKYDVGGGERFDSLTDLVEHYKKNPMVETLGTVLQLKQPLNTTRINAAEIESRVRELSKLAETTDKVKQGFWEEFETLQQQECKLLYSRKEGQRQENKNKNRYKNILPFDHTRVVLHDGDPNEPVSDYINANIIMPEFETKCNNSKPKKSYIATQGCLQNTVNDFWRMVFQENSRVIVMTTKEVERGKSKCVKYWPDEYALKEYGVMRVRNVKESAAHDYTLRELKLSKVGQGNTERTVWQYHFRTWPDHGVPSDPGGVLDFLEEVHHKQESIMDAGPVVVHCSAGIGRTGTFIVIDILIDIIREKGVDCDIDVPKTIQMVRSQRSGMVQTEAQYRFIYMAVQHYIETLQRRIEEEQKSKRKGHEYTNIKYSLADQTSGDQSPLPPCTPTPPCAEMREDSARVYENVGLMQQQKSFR
The assay can be described thus: Inhibition of recombinant human SHP2 expressed in Escherichia coli […] preincubated for 15 mins followed by substrate addition and measured after 60 mins. Summed up:
as §2

SMILES strings stand for the structures. Active and inactive are the calls of the source. The calls are words filed in the database; no cut-off is given here.

With `C[C@@H]1C(=O)N[C@](O)(Cc2ccccc2)c2nc3c(c(=O)n21)C=CC=CO3`, the inhibition of growth at 600 µM in assay [1], in [3], in [6] and in assay [8] was less than 50% throughout. Moreover, the IC50 in assay [2], in [4], in [9], in assay [10], in assay [11] and in assay [12] was 14 to 87 µM in each case. Further, in [5], the inhibition entry was “inactive”. Further, in assay [7], the EC50 (usually the concentration at which the effect is half-maximal) amounted to 47 µM.
`CC[C@@H](C)C1=C2N=C3OC=CC=C[C@]3(OC)C(=O)N2[C@@H](Cc2ccccc2)C(=O)N1`: the inhibition of growth at 600 µM in assay [1], in [3], in assay [6] and in assay [8] was less than 50% throughout. In addition, the IC50 in [2], in assay [4], in [9], in [10], in assay [11] and in assay [12] was 14 to 87 µM each time. Moreover, the inhibition entry in [5] was “inactive”. Further, in assay [7], the EC50 amounted to 41 µM.
For the compound `C[C@@H]1C(=O)N/C(=C\c2ccccc2)c2nc3c(O)cccc3c(=O)n21`, the inhibition of growth at 600 µM in assay [1], in assay [3], in assay [6] and in [8] was less than 50% throughout. Also, the IC50 in [2], in [4], in assay [9], in assay [10], in [11] and in assay [12] was 14 to 87 µM in each case. In addition, in assay [5], the inhibition entry is “inactive”. Also, in assay [7], the concentration giving a half-maximal response (EC50) was determined as 1.7 µM.

Values taken from ChEMBL document CHEMBL4392864, “Diketopiperazine-Type Alkaloids from a Deep-Sea-Derived Aspergillus puniceus Fungus and Their Effects on Liver X Receptor α” (J Nat Prod, 2019).
